For one data set, the system named is Hepatitis C virus. Description: Antiviral activity against HCV Con1 in eplicon cells after 3 days by RT-PCR analysis. The format is functional, organism-based, Hepacivirus hominis. As to conditions: isolate Con1, 72 h. Summed up:
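HCV 1b-Con1 replicon cells seeded at 5000 cells/well one day before treatment; inhibitor in DMSO added as 10 serial twofold dilutions in duplicate (final 0.5% DMSO, 5% FBS). Harvested 3 days post dosing; replicon RNA quantified by real-time RT-PCR (Taqman), GAPDH RNA as endogenous control; EC50 calculated.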

Data set [1] in a line: Irreversible inhibition of HCV1b NS5B delta21 polymerase by radiolabeled nucleotide incorporation assay. Further details: species or system Hepatitis C virus subtype 1b.
A short description of data set [2]: Plasma protein binding in human. The format is ADME, cell-free. As to conditions: read-out: PPB (converted).
The nature of data set [3]: Plasma protein binding in cynomolgus monkey. The following applies: read-out: PPB (converted). The format is ADME, cell-free, Macaca fascicularis.
The nature of data set [4]: Plasma protein binding in beagle dog. The format is ADME, cell-free, Canis lupus familiaris. As to conditions: read-out: PPB (converted).
Data set [5] can be described thus: Plasma protein binding in Sprague-Dawley rat. The format is ADME, cell-free. The following applies: read-out: PPB (converted).
Data set [6] is described as follows: Ratio of drug uptake in brain to plasma of Sprague-Dawley rat at 10 mg/kg, po. The format is ADME, organism-based. The following applies: read-out: BPR. Also noted: dose 10 mg/kg, route oral. In outline: (§1)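 Crystalline sodium salt given orally at 10 mg/kg to fasted male Sprague Dawley rats. Liver and brain uptake were measured and reported as the mean tissue-to-plasma ratio.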

A short description of data set [7]: Ratio of drug uptake in liver to plasma of Sprague-Dawley rat at 10 mg/kg, po. The format is ADME, organism-based. Further details: dose 10 mg/kg, route oral. In outline:
as §1

Data set [8] can be described thus: Volume of distribution at steady state in beagle dog. The format is ADME, organism-based, Canis lupus familiaris. As to conditions: in vivo, read-out: Vdss. Summed up:
(§2)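 The compound was given as a crystalline sodium salt. Pharmacokinetics were studied in Sprague Dawley rats, Cynomolgus monkeys and Beagle dogs after oral (PO) and IV dosing. Oral exposure was read as AUC, and the oral dose was 3 mpk in monkeys and dogs. Volume of distribution was taken at steady state.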

Data set [9] in a line: Volume of distribution at steady state in cynomolgus monkey. The format is ADME, organism-based, Macaca fascicularis. As to conditions: in vivo, read-out: Vdss. In outline:
as §2

Data set [10] in a line: Volume of distribution at steady state in Sprague-Dawley rat. As to conditions: in vivo, read-out: Vdss. The format is ADME, organism-based. Summed up: as §2
The nature of data set [11]: Clearance in beagle dog. The format is ADME, organism-based, Canis lupus familiaris. The following applies: in vivo.
Data set [12] in a line: Half life in iv dosed beagle dog. The format is ADME, organism-based, Canis lupus familiaris. As to conditions: in vivo.
Data set [13] is described as follows: Oral bioavailability in beagle dog at 3 mg/kg. The format is ADME, organism-based, Canis lupus familiaris. As to conditions: in vivo. Summed up: as §2
A short description of data set [14]: AUC in beagle dog at 3 mg/kg, po. Also noted: dose 3 mg/kg, route oral. The format is ADME, organism-based, Canis lupus familiaris. As to conditions: plasma. Summed up: (§3)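 Given orally as crystalline sodium salt; plasma AUC determined in Sprague Dawley rats (10 mpk), Cynomolgus monkeys (3 mpk) or Beagle dogs (3 mpk).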
Data set [15] can be described thus: Clearance in cynomolgus monkey. The following applies: in vivo. The format is ADME, organism-based, Macaca fascicularis.
Data set [16] is described as follows: Half life in iv dosed cynomolgus monkey. The format is ADME, organism-based, Macaca fascicularis. The following applies: in vivo.
Data set [17] is described as follows: Oral bioavailability in cynomolgus monkey at 3 mg/kg. The format is ADME, organism-based, Macaca fascicularis. As to conditions: in vivo. In outline: as §2
Data set [18] in a line: AUC in cynomolgus monkey at 3 mg/kg, po. The format is ADME, organism-based, Macaca fascicularis. Also noted: dose 3 mg/kg, route oral. The following applies: plasma. Summed up:
as §3

Data set [19] in a line: Half life in iv dosed Sprague-Dawley rat. The format is ADME, organism-based. The following applies: in vivo.
Data set [20] is described as follows: Oral bioavailability in Sprague-Dawley rat at 10 mg/kg. The format is ADME, organism-based. As to conditions: in vivo.
Data set [21] can be described thus: Clearance in Sprague-Dawley rat. The format is ADME, organism-based. As to conditions: in vivo.
A short description of data set [22]: AUC in Sprague-Dawley rat at 10 mg/kg, po. The format is ADME, organism-based. Also noted: dose 10 mg/kg, route oral. The following applies: plasma. Summed up:
as §3

Another data set has as its system Enterovirus C. Description: Inhibition of Poliovirus RNA-dependent RNA polymerase.
Data set [23] relates to Human immunodeficiency virus. Description: Inhibition of HIV RNA-dependent DNA polymerase.
Data set [24] relates to Hepacivirus hominis. Description: Inhibition of HCV NS3 helicase.
For data set [25], the system named is Hepacivirus hominis. Description: Inhibition of HCV NS3 protease.

Calls of active or inactive are those of the source. The calls are words filed in the database; no cut-off is given here.

Broadly, the EC50 is the concentration needed to bring the measured effect to its halfway point. What is called IC50 is the concentration that inhibits the measured activity by half. As for `Cc1cc2c(-c3ccc[nH]c3=O)c(C(=O)O)n(Cc3c(Cl)nc4ccccc4c3Cl)c2cc1F`, the EC50 with Hepatitis C virus is above 1000 nM. This compound also returned a half-maximal inhibitory concentration (IC50) in data set [1] of 60 nM.
`COc1ccc2cc(Cn3c(C(=O)O)c(-c4ccc[nH]c4=O)c4cc(C)c(F)cc43)c(Cl)nc2c1` gave an EC50 with Hepatitis C virus of 10 nM. This compound registered an IC50 in data set [1] of 6 nM.
The clearance is the rate of elimination divided by the concentration. As a reminder, the half-life is how long it takes for the measured level to halve. For orientation: bioavailability means dose-corrected exposure relative to a reference, in per cent. As usually defined, the AUC is the area under the concentration-time curve, a measure of exposure. Consider `Cc1cc2c(-c3ccc[nH]c3=O)c(C(=O)[O-])n(Cc3cc4ccccc4nc3Cl)c2cc1F.[Na+]`, for which the fraction unbound in data set [2] is 0.003; in [3], 0.005; in [4], 0.004; in data set [5] it was 0.002. The Kp was below 0.01 in data set [6] and 0.4 in data set [7]. Also, the Vd was 1.7 L/kg in data set [8], 1.2 L/kg in [9] and 0.3 L/kg in data set [10]. Besides, the clearance came to 13 mL/min/kg in data set [11], 3.5 mL/min/kg in [15] and 1.5 mL/min/kg in data set [21]. Also, the half-life in data set [12] is 2 h; in data set [16] it was 5 h; in data set [19] it was 7 h. Moreover, the bioavailability in [13] amounted to 38%; in data set [17], 38%; in data set [20], 14%. The figures for the AUC in data set [14], in data set [18] and in [22] were 3.2 µM·h, 11.5 µM·h and 35 µM·h, respectively.
Compound `Cc1cc2c(-c3ccc[nH]c3=O)c(C(=O)O)n(Cc3cc4cc(F)c(F)cc4nc3Cl)c2cc1F` had an EC50 with Hepatitis C virus of 30 nM. In data set [1], this compound yielded an IC50 of 10 nM.
Take `Cc1cc2c(-c3ccc[nH]c3=O)c(C(=O)O)n(Cc3cc4ccccc4nc3Cl)c2cc1F`: the inhibition entry (with Enterovirus C; in [23]; with Hepacivirus hominis [24]; in the data set with Hepacivirus hominis [25]) was “inactive” each time.
`Cc1cc2c(-c3ccc[nH]c3=O)c(C(=O)O)n(Cc3cnc4ccccc4c3Cl)c2cc1F` registered a half-maximal effective concentration (EC50) with Hepatitis C virus of 20 nM. The same compound displayed an IC50 in [1] of 6 nM.
Compound `Cc1ccc2nc(Cl)c(Cn3c(C(=O)O)c(-c4ccc[nH]c4=O)c4cc(C)c(F)cc43)cc2c1` gave an EC50 in the data set with Hepatitis C virus of 25 nM. The IC50 in data set [1] was found to be 20 nM.
In the same order, the values of `Cc1cc2c(-c3ccc[nH]c3=O)c(C(=O)O)n(Cc3ccc(Cl)nc3)c2cc1F` are above 1000 nM and 9 nM.
On the same counts, the results for `Cc1cc2c(-c3ccc[nH]c3=O)c(C(=O)O)n(Cc3cc(F)cnc3Cl)c2cc1F` are 1000 nM and 12 nM.
`Cc1cc2c(-c3ccc[nH]c3=O)c(C(=O)O)n(Cc3cc4ccc(F)cc4nc3Cl)c2cc1F` had an EC50 with Hepatitis C virus of 20 nM. In data set [1], this compound gave an IC50 of 20 nM.

The record behind these values is ChEMBL document CHEMBL3091412, “Discovery of an irreversible HCV NS5B polymerase inhibitor” (Bioorg Med Chem Lett, 2013).
